Reference: ChEMBL document CHEMBL1130789, “Peptidyl human heart chymase inhibitors. 1. Synthesis and inhibitory activity of difluoromethylene ketone derivatives bearing P' binding subsites” (Bioorg Med Chem Lett, 1998)
Non-standard residues stand in square brackets, D forms with d. Residues, ends and D or L forms follow the SMILES beside them. ξ: configuration not given here. *: point of attachment. ξF = NC(Cc1ccccc1)C(=O)O; Boc = CC(C)(C)OC(=O)*; CF3 = FC(F)(F)*

What was measured:
Bos taurus = species on record: Bos taurus; assay: Selectivity ratio of Bovine chymotrypsin (BCT - Ki) to human heart chymase (HHC - Ki)
Chymotrypsinogen A = Chymotrypsinogen A (Bos taurus, UniProt P00766); assay: Compound was evaluated for inhibitory activity against Chymotrypsinogen
Summary of the method: (§1)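 Synthetic chromogenic substrate at 2.5 mM final in 20 mM Tris-HCl pH 7.5 with 2 M KCl. Five inhibitor concentrations were tested, with 10% DMSO in water as the control. The enzyme was added last. A405 minus A650 was read after 2 h at 37 °C. Residual activity was fitted by Easson–Stedman, and Ki = Ki'×Km/(Km+[S]). Mean ± SEM, n = 3 (some n = 2).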

Chymase = target: T1, Chymase (Homo sapiens, UniProt P23946); assay: Compound was evaluated for inhibitory activity against human heart chymase (HHC); summary of the method: as §1
T1 sequence (P23946 whole entry): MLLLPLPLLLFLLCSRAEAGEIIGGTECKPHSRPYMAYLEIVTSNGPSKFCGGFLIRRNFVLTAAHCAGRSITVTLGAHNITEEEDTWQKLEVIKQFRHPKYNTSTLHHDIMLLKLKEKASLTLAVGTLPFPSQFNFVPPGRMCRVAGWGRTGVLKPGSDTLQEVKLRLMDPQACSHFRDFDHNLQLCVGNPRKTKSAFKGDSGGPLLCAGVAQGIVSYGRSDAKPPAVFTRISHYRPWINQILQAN

Ratio (Bos taurus)	Ki (Chymotrypsinogen A) [nM]	Ki (Chymase) [nM]	SMILES
13	207	16.5	CC(C)[C@H](NS(C)(=O)=O)C(=O)N1CCC[C@H]1C(=O)NC(Cc1ccccc1)C(=O)C(F)(F)C(=O)Nc1cccc(C(=O)O)c1 (stereo not given in full)
88	275	3.1	CC(C)[C@H](NC(=O)c1ccccc1)C(=O)N1CCC[C@H]1C(=O)NC(Cc1ccccc1)C(=O)C(F)(F)C(=O)Nc1cccc(C(=O)O)c1 (stereo not given in full)
> 65	> 100000	1550	CC(C)[C@H](NC(=O)OC(C)(C)C)C(=O)N1CCC[C@H]1C(=O)NC(Cc1ccccc1)C(=O)C(F)(F)C(=O)NC(CC(=O)O)C(=O)O (stereo not given in full)
> 96	> 100000	1040	CC(C)[C@H](NC(=O)OC(C)(C)C)C(=O)N1CCC[C@H]1C(=O)NC(Cc1ccccc1)C(=O)C(F)(F)C(=O)NC(C(=O)O)c1ccccc1 (stereo not given in full)
> 28	> 100000	3620	CC(C)[C@H](NC(=O)OC(C)(C)C)C(=O)N1CCC[C@H]1C(=O)NC(Cc1ccccc1)C(=O)C(F)(F)C(=O)Nc1ccccc1C(=O)O (stereo not given in full)
111	2040	18.3	CC(C)[C@H](NC(=O)OC(C)(C)C)C(=O)N1CCC[C@H]1C(=O)NC(Cc1ccccc1)C(=O)C(F)(F)C(=O)NCCc1ccccc1 (stereo not given in full)
	11900	92.4	CC(C)[C@H](NC(=O)OC(C)(C)C)C(=O)N1CCC[C@H]1C(=O)NC(Cc1ccccc1)C(=O)C(F)(F)C(=O)NCc1ccccc1 (mixture of isomers; form 2) [listing 1 of 2 here]
2	113	55.8	CC(C)[C@H](NC(=O)OC(C)(C)C)C(=O)N1CCC[C@H]1C(=O)NC(Cc1ccccc1)C(=O)C(F)(F)F (stereo partly drawn) (Boc-Val-Pro-[ξF]-CF3)
387	2510	6.5	COC(=O)CNC(=O)C(F)(F)C(=O)C(Cc1ccccc1)NC(=O)[C@@H]1CCCN1C(=O)[C@@H](NC(=O)OC(C)(C)C)C(C)C (stereo not given in full)
200	2620	13.1	CC(C)[C@H](NC(=O)OC(C)(C)C)C(=O)N1CCC[C@H]1C(=O)NC(Cc1ccccc1)C(=O)C(F)(F)C(=O)NCC(=O)O (stereo not given in full)
23			CC(C)[C@H](NC(=O)OC(C)(C)C)C(=O)N1CCC[C@H]1C(=O)NC(Cc1ccccc1)C(=O)C(F)(F)C(=O)NCc1ccccc1 (mixture of isomers; form 1) [listing 1 of 2 here]
15	19	1.3	CC(C)[C@H](NC(=O)CCc1ccccc1)C(=O)N1CCC[C@H]1C(=O)NC(Cc1ccccc1)C(=O)C(F)(F)C(=O)Nc1cccc(C(=O)O)c1 (stereo not given in full)
29	200	6.8	CC(C)[C@H](NC(=O)OC(C)(C)C)C(=O)N1CCC[C@H]1C(=O)NC(Cc1ccccc1)C(=O)C(F)(F)C(=O)Nc1ccc(C(=O)O)cc1 (stereo not given in full)
	364	5.6	CC(C)[C@H](NC(=O)OC(C)(C)C)C(=O)N1CCC[C@H]1C(=O)NC(Cc1ccccc1)C(=O)C(F)(F)C(=O)Nc1cccc(C(=O)O)c1 (stereo not given in full)
> 99	> 100000	1010	CC(C)[C@H](NC(=O)OC(C)(C)C)C(=O)N1CCC[C@H]1C(=O)NC(Cc1ccccc1)C(=O)C(F)(F)C(=O)NC(CCC(=O)O)C(=O)O (stereo not given in full)
2	11	7.1	CC(=O)N[C@H](C(=O)N1CCC[C@H]1C(=O)NC(Cc1ccccc1)C(=O)C(F)(F)C(=O)Nc1cccc(C(=O)O)c1)C(C)C (stereo not given in full)
> 203	> 100000	493	CC(C)[C@H](NC(=O)OC(C)(C)C)C(=O)N1CCC[C@H]1C(=O)NC(Cc1ccccc1)C(=O)C(F)(F)C(=O)N1CCCC1C(=O)O (stereo not given in full)
63	2300	36.4	CC(C)[C@H](NC(=O)OC(C)(C)C)C(=O)N1CCC[C@H]1C(=O)NC(Cc1ccccc1)C(=O)C(F)(F)C(=O)NCCC(=O)O (stereo not given in full)
25	316	12.5	CC(C)[C@H](NC(=O)OC(C)(C)C)C(=O)N1CCC[C@H]1C(=O)NC(Cc1ccccc1)C(=O)C(F)(F)C(=O)NCC(=O)OCc1ccccc1 (stereo not given in full)
129			CC(C)[C@H](NC(=O)OC(C)(C)C)C(=O)N1CCC[C@H]1C(=O)NC(Cc1ccccc1)C(=O)C(F)(F)C(=O)NCc1ccccc1 (mixture of isomers; form 2) [listing 2 of 2 here]
	172	7.4	CC(C)[C@H](NC(=O)OC(C)(C)C)C(=O)N1CCC[C@H]1C(=O)NC(Cc1ccccc1)C(=O)C(F)(F)C(=O)NCc1ccccc1 (mixture of isomers; form 1) [listing 2 of 2 here]
837	54900	65.6	CC(NC(=O)C(F)(F)C(=O)C(Cc1ccccc1)NC(=O)[C@@H]1CCCN1C(=O)[C@@H](NC(=O)OC(C)(C)C)C(C)C)C(=O)O (stereo not given in full)
108	7550	70.1	CC(C)[C@H](NC(=O)OC(C)(C)C)C(=O)N1CCC[C@H]1C(=O)NC(Cc1ccccc1)C(=O)C(F)(F)C(=O)N(C)Cc1ccccc1 (stereo not given in full)
151	77400	513	CC(C)[C@H](NC(=O)OC(C)(C)C)C(=O)N1CCC[C@H]1C(=O)NC(Cc1ccccc1)C(=O)C(F)(F)C(=O)N[C@@H](Cc1ccccc1)C(=O)O (stereo not given in full)
37	1070	28.7	CNC(=O)C(F)(F)C(=O)C(Cc1ccccc1)NC(=O)[C@@H]1CCCN1C(=O)[C@@H](NC(=O)OC(C)(C)C)C(C)C (stereo not given in full)
88	554	6.3	CC(C)[C@H](NS(=O)(=O)c1ccccc1)C(=O)N1CCC[C@H]1C(=O)NC(Cc1ccccc1)C(=O)C(F)(F)C(=O)Nc1cccc(C(=O)O)c1 (stereo not given in full)
185	4430	24	CC(C)[C@H](NC(=O)OC(C)(C)C)C(=O)N1CCC[C@H]1C(=O)NC(Cc1ccccc1)C(=O)C(F)(F)C(=O)NCCCC(=O)O (stereo not given in full)
4	70	16.3	CC(C)[C@H](NC(=O)OC(C)(C)C)C(=O)N1CCC[C@H]1C(=O)NC(Cc1ccccc1)C(=O)C(F)(F)C(=O)Nc1ccccc1 (stereo not given in full)
57	1700	30.1	CC(C)[C@H](NC(=O)OC(C)(C)C)C(=O)N1CCC[C@H]1C(=O)NC(Cc1ccccc1)C(=O)C(F)(F)C(=O)NC(Cc1ccccc1)C(=O)O (stereo not given in full)
